In ChEMBL document CHEMBL1123216, “Sustained brain-specific delivery of estradiol causes long-term suppression of luteinizing hormone secretion” (J Med Chem, 1986):

Columns and labels:
Format in all cases: functional, organism-based
Rattus norvegicus [1] = test: Serum concentration of LH 24 days after intravenous administration in Orchidectomized rats
Outline: (§1)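 Male rats given a single iv dose (2.1 or 3.0 mg/kg, dimethyl sulfoxide vehicle at 0.5 mL/kg) 2 weeks after orchidectomy. At 12, 18 or 24 days they were killed by decapitation and serum LH was measured by radioimmunoassay, expressed against reference preparation LH-RP-2. Samples assayed in duplicate; mean ± SEM, 6–7 animals per group.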

Rattus norvegicus [2] = test: Serum concentration of estradiol 18 days after intravenous administration in Orchidectomized rats
Outline: (§2)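 Male rats were orchidectomized and 2 weeks later given a single iv dose (2.1 or 3.0 mg/kg, dimethyl sulfoxide vehicle). After decapitation at 12, 18 or 24 days, serum estradiol was measured by a published radioimmunoassay in modified form, in duplicate. Assay sensitivity limit was 20 pg/mL. Values are mean ± SEM, with the number of samples below the limit given per group.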

Rattus norvegicus [3] = test: Serum concentration of estradiol 24 days after intravenous administration in Orchidectomized rats; outline: as §2
Rattus norvegicus [4] = test: Serum concentration of LH 18 days after intravenous administration in Orchidectomized rats; outline: as §1
Rattus norvegicus [5] = test: Serum concentration of estradiol 12 days after intravenous administration in Orchidectomized rats; outline: as §2
Rattus norvegicus [6] = test: Serum concentration of LH 12 days after intravenous administration in Orchidectomized rats; outline: as §1

| SMILES | Concentration (Rattus norvegicus [1]) [ng/mL] | Concentration (Rattus norvegicus [2]) [ng/mL] | Concentration (Rattus norvegicus [3]) [ng/mL] | Concentration (Rattus norvegicus [4]) [ng/mL] | Concentration (Rattus norvegicus [5]) [ng/mL] | Concentration (Rattus norvegicus [6]) [ng/mL] |
| --- | --- | --- | --- | --- | --- | --- |
| C[C@]12CC[C@@H]3c4ccc(O)cc4CC[C@H]3[C@@H]1CC[C@@H]2O | 11.6 | < 0.02 | 0.0312 | 12.1 | 0.0293 | 12.9 |
| CN1C=CCC(C(=O)O[C@H]2CC[C@H]3[C@@H]4CCc5cc(O)ccc5[C@H]4CC[C@]23C)=C1 | 2.9 | < 0.02 | 0.0241 | 1.7 | 0.0259 | 0.8 |
| C[S+](C)[O-] | 8.6 | < 0.02 | 0.0244 | 12.4 | 0.0275 | 6.8 |
